Experimental findings from ChEMBL document CHEMBL4321879, “Novel Class of Colony-Stimulating Factor 1 Receptor Kinase Inhibitors Based on an o-Aminopyridyl Alkynyl Scaffold as Potential Treatment for Inflammatory Disorders” (J Med Chem, 2020) are described below.

One data set deals with FLT3 (Homo sapiens, UniProt P36888). Nature of the data set: Inhibition of recombinant human N-terminal GST-tagged FLT3 (564 to end residues) expressed in Sf21 insect cells at 1000 nM using poly (Glu, Tyr)4:1 as substrate measured after 1 hr by ELISA relative to control. As to conditions: probe poly (Glu, Tyr)4:1. The gist of the method:
(§1)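 Recombinant kinase was incubated with compound in reaction buffer containing 5 μM ATP, in wells precoated with poly(Glu,Tyr) 4:1, for 1 h at 37 °C. Phosphorylation was detected by ELISA.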
Background: ELISA stands for enzyme-linked immunosorbent assay.

Data set [1] can be described thus: MRT (infinity) in Sprague-Dawley rat at 2 mg/kg, iv administered […] by LC-MS/MS analysis. Format: ADME, organism-based. The note with it: in vivo. The gist of the method:
(§2)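 Male SD rats (200 ± 20 g), fasted 12 h, n = 3; single intravenous dose of 2 mg/kg in DMSO/EtOH/PEG300/saline (5/5/40/50). Femoral vein blood at 15–1440 min; plasma precipitated with methanol containing internal standard, assayed by LC–MS/MS; noncompartmental analysis (MRT = AUMC/AUC, Vss = CL × MRT).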

A short description of data set [2]: Volume of distribution at steady state in Sprague-Dawley rat at 2 mg/kg, iv administered […] by LC-MS/MS analysis. Format: ADME, organism-based. The note with it: in vivo, read-out: Vdss. The gist of the method: as §2
The target in data set [3] is Activated CDC42 kinase 1 (Homo sapiens) (UniProt Q07912). Kind of data set: Inhibition of recombinant human N-terminal GST-tagged ACK1 (1 to 389 residues) expressed in baculovirus infected Sf21 insect cells at 100 nM using poly (Glu, Tyr)4:1 as substrate measured after 1 hr by ELISA relative to control. Put shortly:
as §1

Data set [4] has as its target Ephrin type-A receptor 2 (Homo sapiens) (UniProt P29317). Kind of data set: Inhibition of recombinant human N-terminal His6-tagged EphA2 (596 to 900 residues) expressed in baculovirus infected Sf21 insect cells at 100 nM using poly (Glu, Tyr)4:1 as substrate measured after 1 hr by ELISA relative to control. The gist of the method:
as §1

The target in data set [5] is Tyrosine-protein kinase BTK (Homo sapiens) (UniProt Q06187). Kind of data set: Inhibition of recombinant human full-length N-terminal His6-tagged BTK expressed in baculovirus infected Sf21 insect cells at 100 nM using poly (Glu, Tyr)4:1 as substrate measured after 1 hr by ELISA relative to control. Put shortly: (§3)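 ELISA kinase assay: recombinant kinase added to wells precoated with poly(Glu,Tyr)4:1 and incubated with compound in reaction buffer containing 5 μM ATP, 37 °C for 1 h; wells then washed before antibody detection.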
Sequence of Tyrosine-protein kinase BTK (Homo sapiens) (Q06187 whole entry): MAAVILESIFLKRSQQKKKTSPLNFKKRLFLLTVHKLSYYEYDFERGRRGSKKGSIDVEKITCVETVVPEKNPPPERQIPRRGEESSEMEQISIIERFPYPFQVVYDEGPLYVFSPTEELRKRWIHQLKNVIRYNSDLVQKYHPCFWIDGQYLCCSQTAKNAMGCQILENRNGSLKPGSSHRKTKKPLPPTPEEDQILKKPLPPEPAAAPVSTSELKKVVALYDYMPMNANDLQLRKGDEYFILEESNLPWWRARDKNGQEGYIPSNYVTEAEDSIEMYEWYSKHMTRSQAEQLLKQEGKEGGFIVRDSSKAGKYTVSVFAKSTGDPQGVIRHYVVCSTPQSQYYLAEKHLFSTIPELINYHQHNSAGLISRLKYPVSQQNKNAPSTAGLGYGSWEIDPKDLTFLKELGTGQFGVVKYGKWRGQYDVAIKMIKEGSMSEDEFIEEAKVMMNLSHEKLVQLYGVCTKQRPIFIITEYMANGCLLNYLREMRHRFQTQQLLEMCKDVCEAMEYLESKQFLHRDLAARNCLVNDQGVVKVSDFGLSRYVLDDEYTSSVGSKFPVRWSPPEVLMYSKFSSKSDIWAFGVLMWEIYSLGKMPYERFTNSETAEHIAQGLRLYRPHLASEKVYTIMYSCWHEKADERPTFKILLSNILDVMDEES

Data set [6] has as its target Insulin receptor (Homo sapiens) (UniProt P06213). Kind of data set: Inhibition of recombinant human N-terminal His6-tagged IR (1005 to 1310 residues) expressed in baculovirus infected Sf21 insect cells at 100 nM using poly (Glu, Tyr)4:1 as substrate measured after 1 hr by ELISA relative to control. Put shortly: as §3
Data set [7] addresses T1, Fibroblast growth factor receptor 1 (Homo sapiens, UniProt P11362). Nature of the data set: Inhibition of recombinant human N-terminal GST-tagged FGFR1 (456 to 765 residues) expressed in baculovirus infected Sf21 insect cells at 100 nM using poly (Glu, Tyr)4:1 as substrate measured after 1 hr by ELISA relative to control. The gist of the method: as §1
Target sequence in this assay (P11362 22-822 limits assumed): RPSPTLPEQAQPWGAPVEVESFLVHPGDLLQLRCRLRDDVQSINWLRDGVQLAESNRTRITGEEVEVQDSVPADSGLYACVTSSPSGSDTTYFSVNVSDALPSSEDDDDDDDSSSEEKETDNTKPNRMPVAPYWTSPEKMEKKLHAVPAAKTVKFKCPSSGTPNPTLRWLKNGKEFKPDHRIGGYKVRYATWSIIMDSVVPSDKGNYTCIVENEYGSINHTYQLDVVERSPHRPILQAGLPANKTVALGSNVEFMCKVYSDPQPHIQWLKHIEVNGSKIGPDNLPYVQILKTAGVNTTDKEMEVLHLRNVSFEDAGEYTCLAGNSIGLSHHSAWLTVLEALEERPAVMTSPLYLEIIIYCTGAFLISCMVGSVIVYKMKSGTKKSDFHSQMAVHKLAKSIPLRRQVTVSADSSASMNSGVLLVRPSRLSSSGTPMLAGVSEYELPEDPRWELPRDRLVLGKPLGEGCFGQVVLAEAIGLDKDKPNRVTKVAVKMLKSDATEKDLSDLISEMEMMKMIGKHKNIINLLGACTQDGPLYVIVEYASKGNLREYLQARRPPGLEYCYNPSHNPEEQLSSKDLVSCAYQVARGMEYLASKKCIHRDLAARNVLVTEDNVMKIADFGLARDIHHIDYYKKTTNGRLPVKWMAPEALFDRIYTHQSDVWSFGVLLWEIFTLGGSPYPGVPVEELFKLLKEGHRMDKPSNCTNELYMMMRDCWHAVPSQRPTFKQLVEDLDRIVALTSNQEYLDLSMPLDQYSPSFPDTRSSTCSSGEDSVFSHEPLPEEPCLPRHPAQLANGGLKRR
Data set [8] addresses Vascular endothelial growth factor receptor 3 (Homo sapiens) (UniProt P35916). Kind of data set: Inhibition of recombinant VEGFR3 (unknown origin) at 10 nM using poly (Glu, Tyr)4:1 as substrate measured after 1 hr by ELISA relative to control. The gist of the method:
as §1

Data set [9] addresses Fibroblast growth factor receptor 4 (Homo sapiens, UniProt P22455). Kind of data set: Inhibition of recombinant human N-terminal His6-tagged FGFR4 (442 to 755 residues) expressed in baculovirus infected Sf21 insect cells at 1000 nM using poly (Glu, Tyr)4:1 as substrate measured after 1 hr by ELISA relative to control. Put shortly: as §3
In data set [10] the target is Fibroblast growth factor receptor 3 (Homo sapiens, UniProt P22607). Kind of data set: Inhibition of recombinant human N-terminal His6-tagged FGFR3 (447 to 761 residues) expressed in baculovirus infected Sf21 insect cells at 1000 nM using poly (Glu, Tyr)4:1 as substrate measured after 1 hr by ELISA relative to control. The gist of the method: as §1
Sequence of Fibroblast growth factor receptor 3 (P22607 23-806 limits assumed): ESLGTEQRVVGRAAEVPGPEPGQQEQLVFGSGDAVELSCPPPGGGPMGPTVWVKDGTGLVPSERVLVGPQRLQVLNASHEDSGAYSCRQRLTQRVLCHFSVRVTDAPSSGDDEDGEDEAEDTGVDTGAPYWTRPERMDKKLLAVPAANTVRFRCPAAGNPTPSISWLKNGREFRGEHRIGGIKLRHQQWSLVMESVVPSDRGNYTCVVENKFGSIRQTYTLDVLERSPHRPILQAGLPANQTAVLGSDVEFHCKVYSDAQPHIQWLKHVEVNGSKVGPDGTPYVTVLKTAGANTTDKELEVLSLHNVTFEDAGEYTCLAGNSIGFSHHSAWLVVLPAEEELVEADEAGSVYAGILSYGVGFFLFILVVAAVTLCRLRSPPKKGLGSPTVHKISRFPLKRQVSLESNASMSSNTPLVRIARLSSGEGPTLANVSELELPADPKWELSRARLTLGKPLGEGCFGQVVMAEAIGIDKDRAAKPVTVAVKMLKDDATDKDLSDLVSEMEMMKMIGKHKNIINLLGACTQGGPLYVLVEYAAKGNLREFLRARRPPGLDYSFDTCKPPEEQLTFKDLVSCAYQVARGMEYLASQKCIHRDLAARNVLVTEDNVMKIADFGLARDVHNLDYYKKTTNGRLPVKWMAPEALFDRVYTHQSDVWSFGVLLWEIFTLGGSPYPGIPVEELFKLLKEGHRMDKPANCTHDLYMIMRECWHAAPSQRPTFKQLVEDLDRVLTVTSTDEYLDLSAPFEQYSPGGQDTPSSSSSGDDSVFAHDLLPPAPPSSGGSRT
The next data set concerns Mus musculus. Nature of the data set: Antiinflammatory activity in BALB/c mouse assessed as reduction in LPS-induced IL6 production at 20 to 40 mg/kg, po pretreated for 4 hrs followed by LPS-stimulation and measured after 3 hrs by ELISA. Format: functional, organism-based. Put shortly:
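Female BALB/c mice, 8 weeks old, n = 6 per group, dosed orally at 20 or 40 mg/kg in 0.5% CMC-Na/0.25% Tween-80 4 h before ip LPS 5 mg/kg. Orbital-sinus blood was taken at 1.5 h (TNF-α) and 3 h (IL-6). Serum cytokines measured by ELISA. Mean ± SEM, one-way ANOVA with Dunnett's test.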

Data set [11] deals with Proto-oncogene tyrosine-protein kinase Src (Homo sapiens) (UniProt P12931). Kind of data set: Inhibition of recombinant human full-length N-terminal His6-tagged Src expressed in Sf21 insect cells at 1000 nM using poly (Glu, Tyr)4:1 as substrate measured after 1 hr by ELISA relative to control. Put shortly: as §3
A short description of data set [12]: AUC (0 to t) in Sprague-Dawley rat at 2 mg/kg, iv administered […] by LC-MS/MS analysis. Format: ADME, organism-based. As to conditions: in vivo. The gist of the method: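 Male SD rats (200 ± 20 g) were fasted 12 h with free access to water, n = 3 per group. One group received 2 mg/kg iv in DMSO/EtOH/PEG300/saline (5/5/40/50). The other received 5 mg/kg by oral gavage in DMSO/HPMC (5/95). Femoral-vein plasma was taken at 15–1440 min, methanol-precipitated with internal standard, and measured by LC–MS/MS. Noncompartmental analysis; AUC by trapezoidal method.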

The target in data set [13] is Tyrosine-protein kinase BTK (Homo sapiens) (UniProt Q06187). Kind of data set: Inhibition of recombinant human full-length N-terminal His6-tagged BTK expressed in baculovirus infected Sf21 insect cells at 1000 nM using poly (Glu, Tyr)4:1 as substrate measured after 1 hr by ELISA relative to control. Put shortly:
as §3

For data set [14], the target named is Vascular endothelial growth factor receptor 1 (Homo sapiens) (UniProt P17948). Kind of data set: Inhibition of recombinant human VEGFR1 expressed in Spodoptera frugiperda insect cells at 100 nM using poly (Glu, Tyr)4:1 as substrate measured after 1 hr by ELISA relative to control. Put shortly: as §3
Sequence of Vascular endothelial growth factor receptor 1 (Homo sapiens) (P17948 whole entry): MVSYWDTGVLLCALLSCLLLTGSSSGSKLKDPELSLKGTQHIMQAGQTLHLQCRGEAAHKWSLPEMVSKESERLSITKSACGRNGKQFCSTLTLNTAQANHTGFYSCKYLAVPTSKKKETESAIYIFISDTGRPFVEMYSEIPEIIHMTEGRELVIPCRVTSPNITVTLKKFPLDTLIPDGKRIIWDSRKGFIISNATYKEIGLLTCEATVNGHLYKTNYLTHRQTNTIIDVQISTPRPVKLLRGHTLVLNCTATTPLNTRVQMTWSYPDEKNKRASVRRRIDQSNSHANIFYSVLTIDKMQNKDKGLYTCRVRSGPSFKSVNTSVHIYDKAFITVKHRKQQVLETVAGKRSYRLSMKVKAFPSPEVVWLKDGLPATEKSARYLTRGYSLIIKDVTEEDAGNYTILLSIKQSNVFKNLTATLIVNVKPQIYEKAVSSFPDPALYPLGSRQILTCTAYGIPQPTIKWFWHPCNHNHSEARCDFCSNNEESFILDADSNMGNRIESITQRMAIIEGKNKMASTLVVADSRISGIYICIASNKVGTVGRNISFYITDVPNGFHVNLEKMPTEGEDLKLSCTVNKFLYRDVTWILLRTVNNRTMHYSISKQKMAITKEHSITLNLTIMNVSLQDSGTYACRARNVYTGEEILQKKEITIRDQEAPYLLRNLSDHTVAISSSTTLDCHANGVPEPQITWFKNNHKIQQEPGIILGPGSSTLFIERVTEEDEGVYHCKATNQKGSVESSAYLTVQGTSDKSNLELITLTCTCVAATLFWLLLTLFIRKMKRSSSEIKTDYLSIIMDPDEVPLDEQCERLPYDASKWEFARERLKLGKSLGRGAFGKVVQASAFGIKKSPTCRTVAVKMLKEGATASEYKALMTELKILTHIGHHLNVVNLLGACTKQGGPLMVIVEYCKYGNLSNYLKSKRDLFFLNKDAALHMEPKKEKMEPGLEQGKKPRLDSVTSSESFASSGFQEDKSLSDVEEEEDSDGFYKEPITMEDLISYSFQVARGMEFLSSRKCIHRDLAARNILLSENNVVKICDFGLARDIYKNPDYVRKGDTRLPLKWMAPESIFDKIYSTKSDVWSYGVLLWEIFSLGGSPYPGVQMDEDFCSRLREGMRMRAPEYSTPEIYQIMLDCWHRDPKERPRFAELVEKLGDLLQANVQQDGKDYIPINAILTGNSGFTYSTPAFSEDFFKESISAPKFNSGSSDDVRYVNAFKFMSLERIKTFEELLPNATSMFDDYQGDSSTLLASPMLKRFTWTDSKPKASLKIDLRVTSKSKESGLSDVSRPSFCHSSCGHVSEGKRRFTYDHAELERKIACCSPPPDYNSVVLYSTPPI
The target of a further data set is c-KIT (Homo sapiens, UniProt P10721). Nature of the data set: Inhibition of recombinant human N-terminal GST-tagged c-KIT (544 to end residues) expressed in baculovirus infected Sf21 insect cells at 1000 nM using poly (Glu, Tyr)4:1 as substrate measured after 1 hr by ELISA relative to control. The note with it: probe poly (Glu, Tyr)4:1. The gist of the method: as §1

In data set [15] the target is T1, Fibroblast growth factor receptor 1. Nature of the data set: Inhibition of recombinant human N-terminal GST-tagged FGFR1 (456 to 765 residues) expressed in baculovirus infected Sf21 insect cells using poly (Glu, Tyr)4:1 as substrate measured after 1 hr by ELISA. Put shortly:
as §1

What is called inhibition is how much of the control response was suppressed. One may read the MRT inf as the average time that molecules of a dose stay in the body. One may read the AUC(0-t) as exposure summed from dosing to a finite time, without extrapolation to infinity. By IC50 is commonly meant the point on the concentration scale where inhibition reaches its midpoint.

Each structure is given as a SMILES string. Calls of active or inactive are those of the source. The rule behind the calls is not given here.

Sequence of Activated CDC42 kinase 1 (Homo sapiens) (Q07912 whole entry, looked up, the tested form may be a part): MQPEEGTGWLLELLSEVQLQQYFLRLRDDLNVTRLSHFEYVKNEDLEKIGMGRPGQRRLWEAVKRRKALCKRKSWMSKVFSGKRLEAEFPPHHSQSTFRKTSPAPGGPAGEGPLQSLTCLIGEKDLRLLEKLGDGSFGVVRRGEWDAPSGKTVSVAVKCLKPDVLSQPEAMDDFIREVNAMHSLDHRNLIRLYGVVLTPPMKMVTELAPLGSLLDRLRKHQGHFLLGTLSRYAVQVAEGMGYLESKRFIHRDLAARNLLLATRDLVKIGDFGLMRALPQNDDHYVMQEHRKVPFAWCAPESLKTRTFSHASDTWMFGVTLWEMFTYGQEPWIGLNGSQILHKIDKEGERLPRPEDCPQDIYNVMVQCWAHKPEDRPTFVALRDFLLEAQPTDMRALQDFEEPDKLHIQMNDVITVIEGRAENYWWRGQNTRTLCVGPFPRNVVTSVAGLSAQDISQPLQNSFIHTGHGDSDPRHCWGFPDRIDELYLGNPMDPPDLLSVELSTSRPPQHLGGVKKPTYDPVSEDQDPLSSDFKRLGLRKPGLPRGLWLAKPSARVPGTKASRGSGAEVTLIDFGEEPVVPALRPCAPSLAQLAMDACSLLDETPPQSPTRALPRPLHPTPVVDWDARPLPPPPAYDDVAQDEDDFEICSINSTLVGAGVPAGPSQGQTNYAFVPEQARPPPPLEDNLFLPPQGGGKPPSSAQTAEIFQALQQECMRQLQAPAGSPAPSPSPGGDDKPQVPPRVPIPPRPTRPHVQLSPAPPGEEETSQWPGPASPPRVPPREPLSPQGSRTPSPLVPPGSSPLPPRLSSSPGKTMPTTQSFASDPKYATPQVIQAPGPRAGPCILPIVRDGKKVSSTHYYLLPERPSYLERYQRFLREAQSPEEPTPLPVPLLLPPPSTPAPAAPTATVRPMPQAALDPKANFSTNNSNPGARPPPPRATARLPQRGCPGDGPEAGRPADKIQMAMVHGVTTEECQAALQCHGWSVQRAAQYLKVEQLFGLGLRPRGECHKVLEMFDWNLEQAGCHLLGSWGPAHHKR

For `Cc1ccc(C(=O)Nc2ccc(Cl)cc2)cc1C#Cc1cc(-c2cnn(C)c2)cnc1N`, the inhibition at 1 h, 1 µM at FLT3 worked out at 5.9%; on c-KIT, 98.2%. In [1], this molecule displayed an MRT inf of 2.3 h. In data set [2], the Vd came out at 6.34 L/kg. For the same molecule, the inhibition in [3] was determined as 10.3%; in data set [4], 31.4%; in data set [5], 0%; in data set [6] it was 2.1%; in data set [7], 0%; in [8] it was 27.3%. For the same molecule, the inhibition in [9] was 7.4%; in data set [10], 2.3%; in [11], 72.8%; in [13], 8%; in data set [14] it was 78.5%. Besides, the result in the data set with Mus musculus was Active. Besides, in data set [12], the AUC(0-t) turned out to be 729 ng·h/mL. Also, the IC50 in [15] was > 1 µM.
